Active and inactive are the calls of the source. No cut-off for these calls is given here.
Columns and labels:
C2 [1] = assay: Inhibition of curcumin-induced apoptosis in mouse C2 cells assessed as reduction in PARP cleavage at 2.5 uM pre-incubated for 30 mins before curcumin exposure for 4 hrs by SDS-PAGE and immunoblotting method; type: functional, cell-based
Summary of the method: (§1)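 C2 cells pre-incubated 30 min with compound, then 50 µM curcumin for 4 h; buffer G lysates (30 µg) immunoblotted with antibody detecting full-length PARP and the 89 kDa fragment, actin loading control; densitometry, means ± sem of ≥3 experiments, one-way ANOVA with Bonferroni.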

[2] = Effect on PARP protein level in mouse C2 cells at 2.5 uM incubated for 30 mins by SDS-PAGE and immunoblotting method; type: cell-based; settings: c2, 0.5 h
[3] = Cytoprotective activity against H2O2-induced cytotoxicity in mouse C2 cells assessed as cell viability at 15 uM after 24 hrs by MTT assay (reference value: 83.1 +/- 3.5%); type: functional; settings: C2, 24 h, read-out: Activity
[4] = Cytotoxic activity against mouse C2 cells assessed as cell viability at 15 uM after 24 hrs by MTT assay (reference value: 100%); type: cell-based; settings: read-out: Activity
Summary of the method: (§2)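 Serum-deprived C2 myoblasts (≥3 h, 70% confluence) incubated with compound alone (DMSO vehicle) for 24 h; MTT read at 540 nm after lysis in 0.1 M HCl/isopropanol, expressed as % of untreated control; means ± sem of ≥3 independent experiments.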

[5] = Cytoprotective activity against curcumin-induced cytotoxicity in mouse C2 cells assessed as cell viability at 15 uM after 24 hrs by MTT assay (reference value: 83.8 +/- 0.4%); type: functional; settings: C2, 24 h, read-out: Activity
C2 [6] = assay: Inhibition of curcumin-induced ERK phosphorylation in mouse C2 cells at 15 uM pre-incubated for 30 mins before curcumin exposure for 15 mins by SDS-PAGE and immunoblotting method; type: cell-based
Summary of the method: (§3)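 Cells pre-treated 30 min with compound, then 50 µM curcumin for 15 min; whole-cell extracts (buffer G, 30 µg) immunoblotted for phospho-ERKs, actin loading control, ECL and densitometry; means ± sem of ≥3 experiments, one-way ANOVA/Bonferroni.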

C2 [7] = assay: Inhibition of curcumin-induced JNK in mouse C2 cells assessed as reduction in c-Jun phosphorylation at 15 uM pre-incubated for 30 mins before curcumin exposure for 4 hrs by Western blotting method; type: cell-based
Summary of the method: (§4)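 After 30 min pre-incubation with compound and 4 h 50 µM curcumin, nuclear extracts prepared by subcellular fractionation (25 µg) immunoblotted for phospho-c-Jun, with total c-Jun as loading control; densitometry, means ± sem of ≥3 experiments, one-way ANOVA/Bonferroni.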

C2 [8] = assay: Inhibition of curcumin-induced JNK phosphorylation in mouse C2 cells at 15 uM pre-incubated for 30 mins before curcumin exposure for 2 hrs by SDS-PAGE and immunoblotting method
[9] = Cytoprotective activity against H2O2-induced cytotoxicity in mouse C2 cells assessed as cell viability at 1 uM after 24 hrs by MTT assay (reference value: 83.1 +/- 3.5%); type: functional; settings: C2, 24 h, read-out: Activity
[10] = Cytoprotective activity against H2O2-induced cytotoxicity in mouse C2 cells assessed as cell viability at 30 uM after 24 hrs by MTT assay (reference value: 83.1 +/- 3.5%); type: functional; settings: C2, 24 h, read-out: Activity
[11] = Cytoprotective activity against H2O2-induced cytotoxicity in mouse C2 cells assessed as cell viability at 50 uM after 24 hrs by MTT assay (reference value: 83.1 +/- 3.5%); type: functional; settings: C2, 24 h, read-out: Activity
[12] = Cytotoxic activity against mouse C2 cells assessed as cell viability at 50 uM after 24 hrs by MTT assay (reference value: 100%); type: cell-based; settings: read-out: Activity; summary of the method: as §2
C2 [13] = assay: Inhibition of H2O2-induced ERK phosphorylation in mouse C2 cells at 15 uM pre-incubated for 30 mins before H2O2 exposure for 15 mins by SDS-PAGE and immunoblotting method; type: cell-based
Summary of the method: (§5)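 C2 myoblasts pre-incubated 30 min with compound, then 1 mM H2O2 for 15 min. Lysates in buffer G (30 µg) run on SDS–PAGE and immunoblotted for phospho-ERKs or phospho-JNKs, actin as loading control; ECL, densitometry; means ± sem, ≥3 experiments; one-way ANOVA with Bonferroni post-test.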

C2 [14] = assay: Inhibition of H2O2-induced JNK phosphorylation in mouse C2 cells at 15 uM pre-incubated for 30 mins before H2O2 exposure for 15 mins by SDS-PAGE and immunoblotting method; type: cell-based; summary of the method: as §5
[15] = Antioxidant activity assessed as DPPH free radical scavenging activity after 30 mins by spectrophotometry; type: physicochemical
Summary of the method: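 DPPH radical (final 400 µM, in ethanol) mixed with test compound at 25–400 µM at room temperature; absorbance at 517 nm recorded at intervals over 90 min; % reducing capacity taken at 30 min, IC50 from this; means ± sem of at least two independent experiments.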

C2 [16] = assay: Inhibition of H2O2-induced ERK phosphorylation in mouse C2 cells at 30 uM pre-incubated for 30 mins before H2O2 exposure for 15 mins by SDS-PAGE and immunoblotting method; type: cell-based; summary of the method: as §5
C2 [17] = assay: Inhibition of H2O2-induced JNK phosphorylation in mouse C2 cells at 30 uM pre-incubated for 30 mins before H2O2 exposure for 15 mins by SDS-PAGE and immunoblotting method; type: cell-based; summary of the method: as §5
C2 [18] = assay: Inhibition of curcumin-induced ERK phosphorylation in mouse C2 cells at 30 uM pre-incubated for 30 mins before curcumin exposure for 15 mins by SDS-PAGE and immunoblotting method; type: cell-based; summary of the method: as §3
C2 [19] = assay: Inhibition of curcumin-induced JNK in mouse C2 cells assessed as reduction in c-Jun phosphorylation at 30 uM pre-incubated for 30 mins before curcumin exposure for 4 hrs by Western blotting method; type: cell-based; summary of the method: as §4
C2 [20] = assay: Inhibition of curcumin-induced apoptosis in mouse C2 cells assessed as reduction in PARP cleavage at 30 uM pre-incubated for 30 mins before curcumin exposure for 4 hrs by SDS-PAGE and immunoblotting method; type: functional, cell-based; summary of the method: as §1
[21] = Effect on PARP protein level in mouse C2 cells at 30 uM incubated for 30 mins by SDS-PAGE and immunoblotting method; type: cell-based; settings: c2, 0.5 h
[22] = Cytotoxic activity against mouse C2 cells assessed as cell viability at 30 uM after 24 hrs by MTT assay (reference value: 100%); type: cell-based; settings: read-out: Activity; summary of the method: as §2
[23] = Cytoprotective activity against curcumin-induced cytotoxicity in mouse C2 cells assessed as cell viability at 30 uM after 24 hrs by MTT assay (reference value: 83.8 +/- 0.4%); type: functional; settings: C2, 24 h, read-out: Activity
C2 [24] = assay: Inhibition of curcumin-induced JNK phosphorylation in mouse C2 cells at 30 uM pre-incubated for 30 mins before curcumin exposure for 2 hrs by SDS-PAGE and immunoblotting method
C2 [25] = assay: Inhibition of curcumin-induced apoptosis in mouse C2 cells assessed as reduction in PARP cleavage at 15 uM pre-incubated for 30 mins before curcumin exposure for 4 hrs by SDS-PAGE and immunoblotting method; type: functional, cell-based; summary of the method: as §1
[26] = Effect on PARP protein level in mouse C2 cells at 15 uM incubated for 30 mins by SDS-PAGE and immunoblotting method; type: cell-based; settings: c2, 0.5 h

N#C/C(=C1/Nc2ccccc2S1)c1ccnc(NCCc2cccnc2)n1
inhibition (C2 [1]): Active | Activity [2]: Non-toxic

COc1ccc2[nH]cc(CCNC(C)=O)c2c1 [MELATONIN]
viability at 15 µM [3]: 92.5% | viability at 24 h, 15 µM [4]: 96.9% | viability at 15 µM [5]: 98.5% | inhibition (C2 [6]): 53% | inhibition (C2 [7]): 57% | inhibition (C2 [8]): 50%

COc1cc(/C=C/C(=O)CC(=O)/C=C/c2ccc(O)c(OC)c2)ccc1O [CURCUMIN]
viability at 1 µM [9]: 85.5% | viability at 15 µM [3]: 90.2% | viability at 30 µM [10]: 93.1% | viability at 50 µM [11]: 53.6% | viability at 24 h, 50 µM [12]: 83.8% | inhibition (C2 [13]): 55% | inhibition (C2 [14]): 81%

CN1CC(O)(c2ccc(-c3ccccc3)cc2)Sc2ccccc21 (centres undefined)
IC50 [15]: 271 µM | viability at 1 µM [9]: 81.6% | viability at 15 µM [3]: 87.1% | viability at 30 µM [10]: 99.1% | viability at 50 µM [11]: 97.6% | inhibition (C2 [16]): 55% | inhibition (C2 [17]): 81% | inhibition (C2 [18]): 53% | inhibition (C2 [19]): 40% | inhibition (C2 [20]): Active | Activity [21]: Non-toxic | viability at 24 h, 30 µM [22]: 99.5% | viability at 30 µM [23]: 99.1% | inhibition (C2 [24]): 50%

CN1CC(O)(c2ccc(-c3ccccc3)cc2)Oc2ccccc21 (centres undefined)
IC50 [15]: 119 µM | viability at 1 µM [9]: 84.6% | viability at 15 µM [3]: 97.1% | viability at 30 µM [10]: 76.2% | viability at 50 µM [11]: 71.6% | viability at 24 h, 15 µM [4]: 98.1% | viability at 15 µM [5]: 53.6% | inhibition (C2 [13]): 55% | inhibition (C2 [14]): 81% | inhibition (C2 [6]): 79% | inhibition (C2 [7]): inactive | inhibition (C2 [25]): inactive | Activity [26]: Non-toxic | inhibition (C2 [8]): inactive

Oc1ccc(/C=C/c2cc(O)cc(O)c2)cc1 [RESVERATROL]
IC50 [15]: 96 µM

Reference: ChEMBL document CHEMBL3392958, “Evaluation of two novel antioxidants with differential effects on curcumin-induced apoptosis in C2 skeletal myoblasts; involvement of JNKs” (Bioorg Med Chem, 2015)
